By IC50 is commonly meant the midpoint of a concentration-inhibition curve.

Data on 3 compounds can be found in PMC8041090 (SLAS discovery : advancing life sciences R & D, 2016).

Experiment [1] addresses PP1C (Homo sapiens, UniProt P62136). The experiment in a line: Radiolabeled phosphoprotein substrate confirmation assay. In kind it is biochemical. A digest of the protocol:
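Purified PP1C catalytic subunit (working stock kept at −20 °C in tris with 50% glycerol, 2 mM DTT, 0.1 mg/mL BSA, 2 mM MnCl₂) was assayed in single tubes against [³²P]- or [³³P]-phosphorylase A in HEPES pH 7.0 PP1C buffer (BSA, Triton X-100, DTT, ascorbate, MnCl₂). Liberated labelled orthophosphate was quantified and expressed as percentage of DMF-vehicle control activity; serial dilutions, n = 3.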

Experiment [2] addresses T1, PP5C (Homo sapiens, UniProt P53041).
T1 sequence (P53041 1-499): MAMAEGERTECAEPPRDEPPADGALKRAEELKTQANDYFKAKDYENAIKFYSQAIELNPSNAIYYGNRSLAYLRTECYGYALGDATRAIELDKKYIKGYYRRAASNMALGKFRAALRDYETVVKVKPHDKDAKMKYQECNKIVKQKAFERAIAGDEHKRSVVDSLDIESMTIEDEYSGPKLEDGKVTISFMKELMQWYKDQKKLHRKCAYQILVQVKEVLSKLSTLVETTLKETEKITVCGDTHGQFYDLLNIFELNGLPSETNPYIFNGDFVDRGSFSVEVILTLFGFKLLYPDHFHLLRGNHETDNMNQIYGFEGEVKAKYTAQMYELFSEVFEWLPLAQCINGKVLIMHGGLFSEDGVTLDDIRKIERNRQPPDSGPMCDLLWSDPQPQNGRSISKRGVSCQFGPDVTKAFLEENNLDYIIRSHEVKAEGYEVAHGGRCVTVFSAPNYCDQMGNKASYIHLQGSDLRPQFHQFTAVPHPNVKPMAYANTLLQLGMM
The experiment in a line: PP5C OMFP FLINT inhibition assay, 1536-well uHTS format. In kind it is biochemical.

For another experiment, the system named is PP4C. The note with it: read-out: IC50, PP4C; ref [4],[6]; cited from earlier work.
Experiment [3] concerns PP1C. As to conditions: read-out: IC50, PP1C; ref [4],[6]; cited from earlier work.
In another experiment the test system is PP2AC. As to conditions: read-out: IC50, PP2AC; ref [4],[6]; cited from earlier work.
The test system of experiment [4] is PP5C. As to conditions: read-out: IC50, PP5C; ref [4],[6]; cited from earlier work.

Sequence of PP1C (Homo sapiens, UniProt P62136) (P62136 whole entry): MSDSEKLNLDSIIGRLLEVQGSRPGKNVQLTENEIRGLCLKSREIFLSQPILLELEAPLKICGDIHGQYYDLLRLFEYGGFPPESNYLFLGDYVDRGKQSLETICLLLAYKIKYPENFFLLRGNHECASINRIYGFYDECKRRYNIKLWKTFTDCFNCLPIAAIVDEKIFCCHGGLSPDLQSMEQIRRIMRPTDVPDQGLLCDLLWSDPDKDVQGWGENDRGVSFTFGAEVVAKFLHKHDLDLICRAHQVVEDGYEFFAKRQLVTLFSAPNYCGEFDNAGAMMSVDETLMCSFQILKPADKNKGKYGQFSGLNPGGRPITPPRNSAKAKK

In the case of `COc1ccc(NC(=O)C2C3CCC(O3)C2C(=O)O)c(OC)c1` (stereo not drawn) [SID 93617938, 3-{[(2,4-dimethoxyphenyl)amino]carbonyl}−7-oxabicyclo[2.2.1]heptane-2-carboxylic acid], half-maximal inhibition at PP1C [1] (IC50) was put at 18.9 µM.
`C[C@@]12C(=O)OC(=O)[C@]1(C)[C@H]1CC[C@@H]2O1` [cantharidin]: on PP5C [2], the IC50 came to 0.52 µM.
Regarding `C[C@@](O)(/C=C/[C@H]1CC=CC(=O)O1)[C@@H](C[C@@H](O)\C=C/C=C\C=C\CO)OP(=O)(O)O` [fostriecin], the IC50 is less than 0.002 µM in the experiment with PP4C, more than 70 µM in the experiment on PP1C [3], less than 0.002 µM with PP2AC and more than 70 µM with PP5C [4].
